Reference: ChEMBL document CHEMBL3632617, “Chrysin-benzothiazole conjugates as antioxidant and anticancer agents” (Bioorg Med Chem Lett, 2015)
Converted amounts (≈) assume the structure as drawn.

Key:
[1] = system: SK-OV-3; test: Cytotoxicity against human SKOV3 cells after 48 hrs by SRB assay; type: functional, cell-based; conditions: SK-OV-3, 48 h
Outline: (§1)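 Cell lines (HeLa, CaSki, SK-OV-3, MDCK) were obtained from ATCC. The colorimetric end point used the protein-binding dye sulforhodamine B.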

[2] = system: HeLa; test: Cytotoxicity against human HeLa cells after 48 hrs by SRB assay; type: functional, cell-based; outline: as §1
[3] = system: MDCK; test: Cytotoxicity against MDCK cells after 48 hrs by SRB assay; type: cell-based; conditions: Canis lupus familiaris; outline: as §1
[4] = Antioxidant activity assessed as DPPH radical scavenging activity after 25 mins by UV-Visible spectrophotometric analysis; type: physicochemical
Outline: (§2)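 Radical scavenging by DPPH (Brand–Williams method) and by ABTS radical-cation decolorization via single electron transfer. Ascorbic acid served as the reference. IC50 is the concentration that inhibits 50% of the radicals. Results are the average of triplicate analyses.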

[5] = Antioxidant activity assessed as ABTS radical scavenging activity after 10 mins by UV-Visible spectrophotometric analysis; type: physicochemical; outline: as §2
[6] = Cytotoxicity against human CaSki cells after 48 hrs by SRB assay; type: functional, cell-based; conditions: Ca-Ski; outline: as §1
[7] = system: HeLa; test: Cytotoxicity against human HeLa cells; type: functional, cell-based

SMILES | IC50 [4] [µg/mL] | IC50 [5] [µg/mL] | IC50 [1] [µg/mL] | IC50 [2] [µg/mL] | CC50 [3] [µg/mL] | IC50 [6] [µg/mL] | IC50 [7] [µg/mL]
O=c1cc(-c2ccccc2)oc2cc(OCCCCNc3nc4ccccc4s3)cc(O)c12 | 26.45 (≈ 57.7 µM) | 8.567 (≈ 18.7 µM) | 48.5 (≈ 106 µM) | 4.75 (≈ 10.4 µM) | 348 (≈ 758 µM) | 14.6 (≈ 31.9 µM) | 
CCOc1ccc2nc(NCCCCOc3cc(O)c4c(=O)cc(-c5ccccc5)oc4c3)sc2c1 | 24.41 (≈ 48.6 µM) | 8.853 (≈ 17.6 µM) | 35.3 (≈ 70.3 µM) | 5.25 (≈ 10.4 µM) | 306 (≈ 610 µM) | 15.1 (≈ 29.9 µM) | 
O=c1cc(-c2ccccc2)oc2cc(OCCCCNc3nc4c(F)cc(F)cc4s3)cc(O)c12 | 15.12 (≈ 30.6 µM) | 5.764 (≈ 11.7 µM) | 36.8 (≈ 74.5 µM) | 5.56 (≈ 11.2 µM) | 307 (≈ 621 µM) | 10.8 (≈ 21.9 µM) | 
O=c1cc(-c2ccccc2)oc2cc(OCCCCNc3nc4ccc(C(F)(F)F)cc4s3)cc(O)c12 | 16.27 (≈ 30.9 µM) | 4.953 (≈ 9.41 µM) | 37.2 (≈ 70.6 µM) | 7.84 (≈ 14.9 µM) | 278 (≈ 529 µM) | 11.2 (≈ 21.3 µM) | 
CC(=O)Nc1ccc2nc(NCCCCOc3cc(O)c4c(=O)cc(-c5ccccc5)oc4c3)sc2c1 | 29.16 (≈ 56.6 µM) | 8.355 (≈ 16.2 µM) | 51.3 (≈ 99.4 µM) | 6.91 (≈ 13.4 µM) | 291 (≈ 565 µM) | 11.4 (≈ 22 µM) | 
CCC(=O)c1ccc2nc(NCCCCOc3cc(O)c4c(=O)cc(-c5ccccc5)oc4c3)sc2c1 | 32.23 (≈ 62.6 µM) | 7.157 (≈ 13.9 µM) | 35.6 (≈ 69.3 µM) | 6.26 (≈ 12.2 µM) | 296 (≈ 574 µM) | 17.8 (≈ 34.7 µM) | 
CCCC(=O)c1ccc2nc(NCCCCOc3cc(O)c4c(=O)cc(-c5ccccc5)oc4c3)sc2c1 | 38.98 (≈ 73.7 µM) | 8.535 (≈ 16.1 µM) | 41.6 (≈ 78.7 µM) | 7.17 (≈ 13.6 µM) | 278 (≈ 525 µM) | 17.8 (≈ 33.6 µM) | 
O=c1cc(-c2ccccc2)oc2cc(OCCCCNNc3nc4ccccc4s3)cc(O)c12 | 24.34 (≈ 51.4 µM) | 8.734 (≈ 18.4 µM) | 51.7 (≈ 109 µM) | 4.64 (≈ 9.79 µM) | 316 (≈ 668 µM) | 14.6 (≈ 30.9 µM) | 
O=C1O[C@H]([C@@H](O)CO)C(O)=C1O [ASCORBIC ACID] | 12.72 (≈ 72.2 µM) | 5.0925 (≈ 28.9 µM) |  |  |  |  | 
O=c1cc(-c2ccccc2)oc2cc(O)cc(O)c12 [CHRYSIN] |  |  |  |  |  |  | 10.9 (≈ 43 µM)

Further lines, with some results ahead:

IC50 [4] [µg/mL] | IC50 [5] [µg/mL] | SMILES | IC50 [1] [µg/mL] | IC50 [2] [µg/mL] | CC50 [3] [µg/mL] | IC50 [6] [µg/mL] | IC50 [7] [µg/mL]
28.13 (≈ 59.5 µM) | 8.785 (≈ 18.6 µM) | Cc1ccc2nc(NCCCCOc3cc(O)c4c(=O)cc(-c5ccccc5)oc4c3)sc2c1 | 48.4 (≈ 102 µM) | 6.56 (≈ 13.9 µM) | 294 (≈ 621 µM) | 15.5 (≈ 32.9 µM) | 
23.87 (≈ 48.9 µM) | 7.356 (≈ 15.1 µM) | COc1ccc2nc(NCCCCOc3cc(O)c4c(=O)cc(-c5ccccc5)oc4c3)sc2c1 | 38.1 (≈ 78.1 µM) | 6.15 (≈ 12.6 µM) | 285 (≈ 583 µM) | 16.1 (≈ 33 µM) | 
30.25 (≈ 60.1 µM) | 8.135 (≈ 16.2 µM) | O=c1cc(-c2ccccc2)oc2cc(OCCCCNc3nc4ccc([N+](=O)[O-])cc4s3)cc(O)c12 | 41.4 (≈ 82.3 µM) | 6.44 (≈ 12.8 µM) | 310 (≈ 615 µM) | 13.2 (≈ 26.3 µM) | 
15.56 (≈ 32.2 µM) | 6.543 (≈ 13.5 µM) | N#Cc1ccc2nc(NCCCCOc3cc(O)c4c(=O)cc(-c5ccccc5)oc4c3)sc2c1 | 43.7 (≈ 90.4 µM) | 8.53 (≈ 17.6 µM) | 312 (≈ 646 µM) | 18.8 (≈ 39 µM) | 
13.16 (≈ 26.7 µM) | 4.156 (≈ 8.43 µM) | O=c1cc(-c2ccccc2)oc2cc(OCCCCNc3nc4ccc(Cl)cc4s3)cc(O)c12 | 39.2 (≈ 79.6 µM) | 5.95 (≈ 12.1 µM) | 338 (≈ 685 µM) | 12.4 (≈ 25.2 µM) | 
16.09 (≈ 29.9 µM) | 6.565 (≈ 12.2 µM) | O=c1cc(-c2ccccc2)oc2cc(OCCCCNc3nc4ccc(Br)cc4s3)cc(O)c12 | 35.1 (≈ 65.3 µM) | 6.56 (≈ 12.2 µM) | 289 (≈ 538 µM) | 12.4 (≈ 23.1 µM) | 
25.44 (≈ 43.5 µM) | 9.836 (≈ 16.8 µM) | O=c1cc(-c2ccccc2)oc2cc(OCCCCNc3nc4ccc(I)cc4s3)cc(O)c12 | 56.4 (≈ 96.6 µM) | 8.12 (≈ 13.9 µM) | 298 (≈ 510 µM) | 13.2 (≈ 22.5 µM) | 
14.74 (≈ 30.9 µM) | 5.246 (≈ 11 µM) | O=c1cc(-c2ccccc2)oc2cc(OCCCCNc3nc4ccc(F)cc4s3)cc(O)c12 | 33.7 (≈ 70.8 µM) | 5.03 (≈ 10.6 µM) | 324 (≈ 680 µM) | 13.4 (≈ 28 µM) | 
21.66 (≈ 43.1 µM) | 6.742 (≈ 13.4 µM) | O=C(O)c1ccc2nc(NCCCCOc3cc(O)c4c(=O)cc(-c5ccccc5)oc4c3)sc2c1 | 43.3 (≈ 86.3 µM) | 8.42 (≈ 16.8 µM) | 324 (≈ 645 µM) | 12.1 (≈ 24 µM) | 
30.72 (≈ 61.4 µM) | 7.026 (≈ 14 µM) | CC(=O)c1ccc2nc(NCCCCOc3cc(O)c4c(=O)cc(-c5ccccc5)oc4c3)sc2c1 | 34.3 (≈ 68.4 µM) | 7.78 (≈ 15.6 µM) | 311 (≈ 621 µM) | 14.5 (≈ 29 µM) | 
